# Compounds with a hit are over-represented: about 2.1% of the library has one in this group of screens.
# TNF necrop inh: inhibitors of TNF-alpha triggered necroptosis, primary screen, cell-based, Jurkat FADD-/-, single concentration; AID 463075, 2010; Jurkat FADD-/- TNF necroptosis rescue, ATP luminescence, 24 h; 0 = TNF only, 100 = no-TNF cells; 0.068% of 220,000 active; activation (protection from cell death), % at 10 µM;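 active = activation, meaning protection from cell death, of at least 50% relative to plate controls; inactive = activation below 50%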;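 note: necroptosis triggered by 40 ng/mL TNF-alpha added together with compound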
# Runt-CBFb FRET: inhibitors of RUNX1 Runt–CBFb binding, primary screen, biochemical, FRET, Cerulean-Runt, Venus-CBFb, uHTS; Cerulean-Runt/Venus-CBFb FRET ratio 530/480, 1 h; inhibition, % at 20 µM; Runt-related transcription factor 1 (Homo sapiens) + Core-binding factor subunit beta …; 0.46% of 220,000 active;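 active = inhibition over about 50% at 20 µM in the single-dose screen, limit read from the data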;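 note: 0% = DMSO wells and 100% = excess unlabeled CBFb competitor control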
# Target sequence (Q01196 whole entry, looked up): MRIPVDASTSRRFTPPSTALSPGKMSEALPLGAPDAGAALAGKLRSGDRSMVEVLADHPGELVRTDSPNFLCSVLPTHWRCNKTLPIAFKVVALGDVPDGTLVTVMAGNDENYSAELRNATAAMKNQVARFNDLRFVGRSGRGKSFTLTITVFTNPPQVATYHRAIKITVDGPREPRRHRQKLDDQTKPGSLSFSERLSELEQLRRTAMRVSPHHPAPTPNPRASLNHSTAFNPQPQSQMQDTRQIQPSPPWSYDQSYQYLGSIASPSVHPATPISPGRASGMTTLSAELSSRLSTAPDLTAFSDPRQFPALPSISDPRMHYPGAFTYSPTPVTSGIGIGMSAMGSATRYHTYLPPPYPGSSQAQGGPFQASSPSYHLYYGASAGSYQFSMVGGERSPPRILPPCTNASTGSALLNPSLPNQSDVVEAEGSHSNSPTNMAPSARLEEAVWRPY
# Target sequence (Q13951 whole entry, looked up): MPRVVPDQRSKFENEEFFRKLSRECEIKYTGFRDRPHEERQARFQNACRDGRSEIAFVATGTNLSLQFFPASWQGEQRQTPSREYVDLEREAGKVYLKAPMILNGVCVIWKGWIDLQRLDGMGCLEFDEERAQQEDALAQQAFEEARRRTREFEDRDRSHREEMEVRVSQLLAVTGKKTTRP
#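 Reagent – Venus-CBFb binding partner, 100 nM · Assay system – Cerulean-tagged RUNX1 Runt domain (FRET donor) fusion protein · Input – 100 nM per protein · Incubation – two 1 h room-temperature incubations shielded from light · Measured by – FRET fluorescence · Medium – Tris buffer pH 7.5 with salts and BSA · Benchmarks – unlabeled CBFb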
# RanGTP-Imp inh: inhibitors of RanGTP-importin-beta interaction, primary screen, biochemical, FRET, CFP-Ran, YFP-importin-beta, homogeneous; cell-free CFP-Ran/YFP-importin-beta FRET ratio; inhibition, % (concentration not given with the values); 1.1% of 300,000 active;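 active = more than half of the replicate wells show a fall in the fluorescence ratio signal beyond about 16%, limit read from the data, passing the limit was not always enough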;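 note: 0% = DMSO wells and 100% = Ran loaded with GDP instead of GTP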
# Hck Nef HTS: inhibitors of Nef-activated human Hck kinase, primary screen, biochemical, Z-Lyte FRET, 384-well, Hck-YEEI; inhibition, % at 20 µM; 0.68% of 220,000 active; Recombinant Hck-YEEI plus Nef, Z-Lyte FRET kinase assay; Tyrosine-protein kinase HCK (Homo sapiens), P08631;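 active = Hck-Nef kinase inhibition above about 50%, limit read from the data; inactive = inhibition below that limit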;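 note: 0% = DMSO with Hck plus Nef and 100% = Hck alone without Nef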
# L929 necroptosis: inhibitors of zVAD-triggered necroptosis, primary screen, L929 cells. AID 1377, 2008. viability rescue, % at 10 µM. L929 zVAD necroptosis rescue, ATP luminescence, 24 h; with zVAD 60 µM. 0.38% of 220,000 active;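 active = activation, scaled between plate controls, above about 75%, limit read from the data; inactive = activation under that limit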;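 note: 0% = zVAD with DMSO and 100% = DMSO alone without zVAD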
# Runt-SMMHC FRET: inhibitors of RUNX1 Runt–CBFb-SMMHC binding, primary screen, biochemical, FRET, Cerulean-Runt, Venus-CBFb-SMMHC, uHTS; Runt-related transcription factor 1 (Homo sapiens) + Core-binding factor subunit beta …; Cerulean-Runt/Venus-CBFb-SMMHC FRET ratio 530/480, 1 h; inhibition, % at 20 µM; 0.74% of 220,000 active; AID 1434, 2008;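 active = mean inhibition across duplicate retests at 20 µM reaching about 50%, limit read from the data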;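 note: 0% = DMSO wells and 100% = wells with excess untagged CBFb-SMMHC; inhibitors lower the FRET ratio by blocking Runt binding to CBFb-SMMHC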
# Numbers without * were called inactive; ? = inconclusive; · = no result shown.
SMILES,TNF necrop inh,Runt-CBFb FRET,RanGTP-Imp inh,Hck Nef HTS,L929 necroptosis,Runt-SMMHC FRET
CCN(CC)c1ccc(-c2c(C#N)c(N)nc(OC)c2C#N)cc1,0.8,33.1,7.7,10.5,0.2,99.0*
Cc1csc(NC(=O)c2cccs2)n1,-0.2,3.0,4.0,-7.6,-0.5,-4.5
COc1ccccc1N1CCN(/N=C/c2cccc(O)c2)CC1,-0.2,·,1.8,16.5,0.8,·
O=C(CSc1ncnc2ccccc12)N1CCCC1,1.1,1.6,1.6,3.7,-0.8,0.6
COC(=O)C1=C(C)OC(N)=C(C#N)C1c1ccccc1F (stereo unspecified),-4.8,2.4,-15.5,0.0,0.0,2.4
N#Cc1c(-c2ccccc2)c(C#N)c2nc3ccccc3n2c1N,-4.0,82.5*,-4.3,17.4,0.8,93.9*
COC(=O)/C(C#N)=C/c1c(N2CCN(c3ccc(OC)cc3)CC2)nc2c(C)cccn2c1=O,·,·,33.7*,·,·,·
Cc1ccc(C(=O)C2=C(O)C(=O)N(CCN3CCOCC3)C2c2ccccn2)o1 (stereo unspecified),-0.1,1.2,22.8*,0.2,1.6,5.6
O=c1c2ccccc2c(C=Nc2ccc(O)cc2)c(O)n1Cc1ccccc1,0.1,-79.8,33.3*,17.8,-0.3,-78.8
O=S(=O)(c1cccc2cccnc12)N1CCN(c2ccc(F)cc2)CC1,55.5*,-1.3,-2.0,18.7,4.2,-2.0
Cc1cc(C(=O)COc2ccccc2C(N)=O)c(C)n1C,1.3,0.2,1.5,-38.7,3.2,-4.9
O=C1CCC/C1=C\c1ccccc1,0.6,-0.4,149.3*,-5.7,2.9,0.1
O=C(CCC(=O)N/N=C/c1cc(Cl)cc(Cl)c1O)NCc1ccccc1,0.2,19.8,43.0*,15.1,21.1,91.5*
COc1cc(CN2CCN(C(=O)c3cccc4ccccc34)CC2)cc(OC)c1O,·,·,-1.8,·,·,·
CCOC(=O)CC(=O)CSc1nc2ccc(C)cc2cc1C#N,-2.7,11.4,·,1.7,0.1,-46.6
CCNC(=O)/C(C#N)=C/c1c(N2CCN(c3ccccc3)CC2)nc2ccccn2c1=O,·,·,8.9,·,·,·
Cc1ccc(N2CC3=C(C2=O)C(c2ccccc2)NC(=O)N3C)cc1 (stereo unspecified),-1.8,0.0,?,1.3,0.1,-1.2
CCOC(=O)N1CCN(c2nc(=S)n(-c3ccccc3)c(C)c2C(C)=O)CC1,-1.0,0.5,-2.1,-0.4,-0.1,-5.0
O=C(O)CCc1ccc(-c2cccs2)n1CC1CCCO1 (stereo unspecified),2.2,31.5,18.2*,17.6,-0.2,85.5*
Cc1ccn2c(=O)nc(SCC(=O)NC3CCCC3)nc2c1,·,·,18.3*,·,·,·
O=C(/C=C/c1ccc(O)c(O)c1)O[C@H](Cc1ccc(O)c(O)c1)C(=O)O,0.4,42.2,12.1,51.8*,0.4,20.9
Nc1ncccc1OCc1ccc(Cl)c(Cl)c1,1.1,1.5,?,7.3,0.2,-4.5
COC(=O)c1cc2c(=O)n3cccc(C)c3nc2n(Cc2cccnc2)c1=N,·,55.6*,·,·,·,57.4*
NS(=O)(=O)c1ccc(NC(=O)c2ccc(-c3ccccc3)cc2)cc1,1.9,-7.9,·,42.2,1.7,-8.5
CCCc1ccc(OCC(=O)Nc2cc(S(=O)(=O)CC)ccc2O)cc1,0.6,-1.9,?,16.4,10.8,2.3
SMILES,TNF necrop inh,Runt-CBFb FRET,RanGTP-Imp inh,Hck Nef HTS,L929 necroptosis,Runt-SMMHC FRET
CCOC(=O)c1cc(NC(=O)CC(C)(C)CC(=O)O)ccc1N1CCCCC1,-0.3,-0.8,3.2,23.3,0.7,2.7
Cc1nc2ccc3nc(NC(=O)c4ccco4)sc3c2s1,-2.2,·,2.2,-0.1,0.2,·
S=c1[nH]c2cc3ccccc3cc2[nH]1,-2.5,8.8,-0.9,-17.6,0.7,2.8
COc1ccc(N=Cc2c(O)n(-c3cccc(C)n3)c(=O)c3ccccc23)cc1,-2.6,-10.1,14.0,-1.3,·,7.0
COc1ccccc1Nc1cc2cc(Br)ccc2c(=O)[nH]1,·,·,34.5*,·,·,·
N#Cc1c(NC2CCCCC2)nc(-c2ccco2)c2c1CCCC2,-0.4,2.5,2.6,0.5,0.7,0.0
N#Cc1cc2c(=O)n3ccccc3nc2n(Cc2ccco2)c1=NC(=O)c1ccco1,1.0,3.5,55.7*,1.9,0.3,·
COc1cc(/C=C2/SC(=O)NC2=O)ccc1Oc1ccc([N+](=O)[O-])cc1[N+](=O)[O-],4.8,-0.7,-6.1,51.5*,0.1,-4.2
CCn1c(C)c(C(C)=O)c(N2CCN(c3ccc(F)cc3)CC2)nc1=S,0.3,23.4,20.5*,-21.3,-0.1,0.4
COc1cc(C(=O)NCCCNc2nc3cc(C)c(C)cc3cc2C#N)cc(OC)c1OC,0.0,·,49.7*,36.4,-0.1,18.4
N#CC1=C(N)SC(N)=C(C#N)C1c1ccnc2ccccc12,-1.2,19.9,23.3*,1.2,1.7,20.4
Cc1csc2c(=O)sc(NC(=O)c3cccs3)nc12,0.9,40.1,0.4,28.0,-0.3,87.0*
CCC(C(=O)NC1CCCC1)N(C(=O)Cn1nnc(-c2ccc(C)o2)n1)c1cccc(OC)c1 (stereo unspecified),·,·,-2.1,·,·,·
Cc1ccc(-c2nc3cccnc3s2)cc1NS(=O)(=O)c1cccs1,1.4,1.0,0.1,1.2,1.9,-3.3
Cn1c(C(=O)NCC2CCCO2)cc2c(=O)n3ccccc3nc21 (stereo unspecified),0.8,22.8,2.1,28.4,4.9,60.8*
COc1ccccc1NC(=O)COc1ccc2c(c1)OCO2,·,·,-5.4,·,·,·
Cc1ccc(-c2c(C#N)c(N)n3c(nc4ccccc43)c2C#N)cc1,-14.5,58.5*,-1.2,25.6,0.8,118.0*
COc1ccc(OCC(=O)Nc2cccc(-c3nc4ccccc4[nH]3)c2)cc1,-11.4,-1.9,30.7*,2.4,2.6,1.8
COc1ccc(OC)c(NC(=O)C2CCN(C(=O)c3cccs3)CC2)c1,1.5,65.5*,0.1,25.1,1.2,2.4

# Screening results (PubChem)
